Measured values taken from ChEMBL document CHEMBL4152327, “Homopiperazine-rhodamine B adducts of triterpenoic acids are strong mitocans” (Eur J Med Chem, 2018).

Legend:
A-375 = assay: Cytotoxicity against human A375 cells after 96 hrs by SRB assay; assay type: functional, cell-based; conditions: A-375, 96 h
Procedure, shortened: (§1)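 SRB assay; cells exposed to compound for 96 h. EC50 in µM averaged from three independent experiments, each in triplicate, with 95% confidence interval and mean ± standard mean error. Assay cut-off 30 µM.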

A2780 = assay: Cytotoxicity against human A2780 cells after 96 hrs by SRB assay; assay type: functional, cell-based; conditions: A2780, 96 h; procedure, shortened: as §1
HT-29 = assay: Cytotoxicity against human HT-29 cells after 96 hrs by SRB assay; assay type: functional, cell-based; conditions: HT-29, 96 h; procedure, shortened: as §1
MCF7 = assay: Cytotoxicity against human MCF7 cells after 96 hrs by SRB assay; assay type: functional, cell-based; conditions: MCF7, 96 h; procedure, shortened: as §1
NIH3T3 = assay: Cytotoxicity against mouse NIH/3T3 cells after 96 hrs by SRB assay; assay type: cell-based; conditions: NIH3T3, 96 h; procedure, shortened: as §1
SW-1736 = assay: Cytotoxicity against human SW1736 cells after 96 hrs by SRB assay; assay type: functional, cell-based; conditions: SW-1736, 96 h; procedure, shortened: as §1
[1] = Drug uptake in mitochondria of human A2780 cells at 100 nM after 24 hrs by rhodamine 123 staining-based fluorescence microscopic method; assay type: ADME; conditions: a2780, 24 h, 0.1 µM
Procedure, shortened: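 A2780 cells, about 1·10^6 per 25 cm² flask, grown 24 h, then given fresh medium containing compound for 24 h (blank medium as control). Cells collected, centrifuged at 1200 rpm and 4 °C, washed in PBS, then mixed with Hoechst 33342/Rhodamine 123 solution (10 µg/ml). Incubated 30 min at 37 °C in the dark, washed, and viewed by epifluorescence microscopy.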

[2] = Selectivity index, ratio of EC50 for mouse NIH/3T3 cells to EC50 for human A2780 cells; assay type: toxicity; conditions: NIH/3T3 cells and A2780 cells, read-out: Ratio EC50

SMILES	EC50 (A-375)	EC50 (A2780)	EC50 (HT-29)	EC50 (MCF7)	EC50 (NIH3T3)	EC50 (SW-1736)	Drug uptake [1]	selectivity ratio [2]
CC(=O)O[C@@H]1CC[C@@]2(C)[C@@H](CC[C@]3(C)[C@@H]2C(=O)C=C2[C@@H]4[C@@H](C)[C@H](C)CC[C@]4(C)CC[C@]23C)[C@@]1(C)C(=O)N1CCCNCC1	3.21 µM	2.85 µM	1.99 µM	2.41 µM	0.9 µM			
C=C(C)[C@@H]1CC[C@]2(C(=O)N3CCCNCC3)CC[C@]3(C)[C@H](CC[C@@H]4[C@@]5(C)CC[C@H](OC(C)=O)C(C)(C)[C@@H]5CC[C@]43C)[C@@H]12		1.61 µM	1.47 µM	1.52 µM	1.05 µM	1.84 µM		
CC(=O)O[C@@H]1CC[C@@]2(C)[C@@H](CC[C@]3(C)[C@@H]2C(=O)C=C2[C@@H]4[C@@H](C)[C@H](C)CC[C@]4(C)CC[C@]23C)[C@@]1(C)C(=O)NCc1ccccc1	13.7 µM	10.8 µM	20.2 µM	9.8 µM	28.1 µM			
CCN(CC)c1ccc2c(-c3ccccc3C(=O)N3CCCN(C(=O)[C@]4(C)[C@@H]5CC[C@]6(C)[C@H](C(=O)C=C7[C@@H]8[C@@H](C)[C@H](C)CC[C@]8(C)CC[C@]76C)[C@@]5(C)CC[C@H]4OC(C)=O)CC3)c3ccc(=[N+](CC)CC)cc-3oc2c1	0.51 µM	0.45 µM	0.5 µM	0.39 µM	0.4 µM			
CCN(CC)c1ccc2c(-c3ccccc3C(=O)N3CCCN(C(=O)[C@@]4(C)CC[C@]5(C)CC[C@]6(C)C(=CC(=O)[C@@H]7[C@@]8(C)CC[C@H](OC(C)=O)C(C)(C)[C@@H]8CC[C@]76C)[C@@H]5C4)CC3)c3ccc(=[N+](CC)CC)cc-3oc2c1	0.76 µM	0.22 µM	0.28 µM	0.22 µM	0.33 µM	0.22 µM		
CC(=O)O[C@H]1CC[C@]2(C)[C@H]3CC=C4[C@@H]5CC(C)(C)CC[C@]5(C(=O)N5CCCNCC5)CC[C@@]4(C)[C@]3(C)CC[C@H]2C1(C)C	2.3 µM	2.31 µM	1.3 µM	1.5 µM	1.23 µM	3.25 µM		
CCN(CC)c1ccc2c(-c3ccccc3C(=O)O[C@@H]3CC[C@@]4(C)[C@@H](CC[C@]5(C)[C@@H]4C(=O)C=C4[C@@H]6[C@@H](C)[C@H](C)CC[C@]6(C)CC[C@]45C)[C@@]3(C)C(=O)OC)c3ccc(=[N+](CC)CC)cc-3oc2c1	0.36 µM	0.3 µM	0.29 µM	0.23 µM	0.19 µM			
C[C@H]1[C@H](C)CC[C@]2(C)CC[C@]3(C)C(=CC(=O)[C@@H]4[C@@]5(C)CC[C@@H](O)[C@](C)(C(=O)OCc6ccccc6)[C@@H]5CC[C@]43C)[C@H]12	24.8 µM	30.1 µM	28.8 µM	26.4 µM	> 30 µM	24.8 µM		
CCN(CC)c1ccc2c(-c3ccccc3C(=O)O[C@H]3CC[C@@]4(C)[C@@H](CC[C@]5(C)[C@@H]4C(=O)C=C4[C@@H]6[C@@H](C)[C@H](C)CC[C@]6(C)CC[C@]45C)[C@@]3(C)C(=O)NCc3ccccc3)c3ccc(=[N+](CC)CC)cc-3oc2c1	0.59 µM	0.53 µM	0.55 µM	0.49 µM	0.4 µM			
CC(=O)O[C@H]1CC[C@]2(C)[C@H]3CC=C4[C@@H]5[C@@H](C)[C@H](C)CC[C@]5(C(=O)N5CCCNCC5)CC[C@@]4(C)[C@]3(C)CC[C@H]2C1(C)C	1.95 µM	2.21 µM	1.88 µM	1.61 µM	1.81 µM			
C[C@H]1[C@H](C)CC[C@]2(C)CC[C@]3(C)C(=CC(=O)[C@@H]4[C@@]5(C)CC[C@@H](O)[C@](C)(C(=O)NCc6ccccc6)[C@@H]5CC[C@]43C)[C@H]12	12.8 µM	10 µM	10.7 µM	7.3 µM	4.9 µM			
CC(=O)O[C@H]1CC[C@]2(C)[C@H]3C(=O)C=C4[C@@H]5C[C@@](C)(C(=O)N6CCCNCC6)CC[C@]5(C)CC[C@@]4(C)[C@]3(C)CC[C@H]2C1(C)C	18.7 µM	12 µM	5.11 µM	10.7 µM	12.3 µM	18.7 µM		
CCN(CC)c1ccc2c(-c3ccccc3C(=O)N3CCCN(C(=O)[C@]45CC[C@@H](C)[C@H](C)[C@H]4C4=CC[C@@H]6[C@@]7(C)CC[C@H](OC(C)=O)C(C)(C)[C@@H]7CC[C@@]6(C)[C@]4(C)CC5)CC3)c3ccc(=[N+](CC)CC)cc-3oc2c1	0.04 µM	0.02 µM	0.04 µM	0.03 µM	0.14 µM	0.04 µM		
CCN(CC)c1ccc2c(-c3ccccc3C(=O)O[C@H]3CC[C@@]4(C)[C@@H](CC[C@]5(C)[C@@H]4C(=O)C=C4[C@@H]6[C@@H](C)[C@H](C)CC[C@]6(C)CC[C@]45C)[C@@]3(C)C(=O)OCc3ccccc3)c3ccc(=[N+](CC)CC)cc-3oc2c1	1.52 µM	1.32 µM	1.71 µM	1.38 µM	1.01 µM			
CCN(CC)c1ccc2c(-c3ccccc3C(=O)N3CCCN(C(=O)[C@]45CCC(C)(C)C[C@H]4C4=CC[C@@H]6[C@@]7(C)CC[C@H](OC(C)=O)C(C)(C)[C@@H]7CC[C@@]6(C)[C@]4(C)CC5)CC3)c3ccc(=[N+](CC)CC)cc-3oc2c1.[Cl-]	0.03 µM	0.01 µM	0.04 µM	0.03 µM	0.17 µM	0.03 µM	Active	17
C=C(C)[C@@H]1CC[C@]2(C(=O)O)CC[C@]3(C)[C@H](CC[C@@H]4[C@@]5(C)CC[C@H](O)C(C)(C)[C@@H]5CC[C@]43C)[C@@H]12 [BETULINIC ACID]	17.1 µM					18.3 µM		
